# An excerpt weighted towards active compounds, which were near 9.6% of everything screened.
# HCT116 bCat-KO: beta-catenin-lacking colon tumor cell growth suppression. AID 818. hit rate 1.5% among 140,000. viability, % at 10 µM. HCT116 beta-catenin knockout viability, CellTiter-Glo, 60 h; active compounds read low;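 active means viability at or under a set limit, the compound median less 4 SD, cut at about 6% in these data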
# TNAP act hi DEA: increases human TNAP activity under high phosphate acceptor concentration | activation factor at 20 µM | 200,000 tested, under 10 active | P05186 | AID 1136 | purified TNAP, CDP-star luminescence, 1 M DEA, 30 min; active compounds read high; 0 = EDTA background, 1 = DMSO-only activity;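 active means activation factor at least 2 at 20 µM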
# Target sequence (P05186 whole entry, looked up): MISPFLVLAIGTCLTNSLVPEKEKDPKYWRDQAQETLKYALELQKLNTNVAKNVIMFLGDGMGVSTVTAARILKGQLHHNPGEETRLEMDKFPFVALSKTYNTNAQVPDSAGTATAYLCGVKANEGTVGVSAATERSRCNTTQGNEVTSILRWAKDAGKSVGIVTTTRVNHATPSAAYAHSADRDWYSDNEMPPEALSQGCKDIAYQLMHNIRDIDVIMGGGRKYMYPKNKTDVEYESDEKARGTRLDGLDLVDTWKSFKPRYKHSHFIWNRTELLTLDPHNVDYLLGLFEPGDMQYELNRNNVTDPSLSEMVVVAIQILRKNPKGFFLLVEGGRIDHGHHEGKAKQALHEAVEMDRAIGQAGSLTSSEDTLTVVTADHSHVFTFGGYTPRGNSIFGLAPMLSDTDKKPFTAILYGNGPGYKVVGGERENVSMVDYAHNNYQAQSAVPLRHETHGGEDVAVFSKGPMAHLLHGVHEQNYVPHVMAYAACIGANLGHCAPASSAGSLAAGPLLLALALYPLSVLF
#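 Measured by: Luminescent substrate turnover signal | Test system: Human TNAP | Input: TNAP 1/800 final | Dosing: 20 µM single point | Schedule: 30 min, room temperature | Controls: EDTA wells as negative control, DMSO wells as positive control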
# HCT116 PTEN-null: suppresses growth of cells with PTEN deletion. HCT116 PTEN-null viability, CellTiter-Glo, 60 h; active compounds read low. viability, % at 10 µM. hit rate 1.2% among 140,000. AID 827;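 active means viability at or below a set limit, 4 SD under the median of all tested compounds, cut at about 3.7% in these data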;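 further: PTEN knockout HCT116 line with beta catenin targeted HCT116 as companion control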
# TNAP inh no acc: blocks human TNAP activity with no phosphate acceptor present | P05186 | purified TNAP, CDP-star luminescence, 30 min | inhibition, % at 20 µM | hit rate 0.26% among 200,000;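 active means tissue-nonspecific alkaline phosphatase inhibition above about 50% at 20 µM in the single-dose screen, limit read from the data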
# TNAP inh hiacc: TNAP (human) inhibition, high acceptor | purified TNAP, CDP-star luminescence, 1 M DEA | P05186 | hit rate 0.03% among 200,000 | inhibition, % at 20 µM;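 active means over 50% inhibition of tissue-nonspecific alkaline phosphatase at 20 µM in the single-dose screen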
# Lmaj promast: inhibitors of Leishmania major promastigote growth; Leishmania major promastigotes, resazurin fluorescence viability; inhibition, % at 10 µM; hit rate 9% among 200,000; AID 1063; in the data active means inhibition above about 50%;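 further: promastigotes grown with compound for 44 hours at 28 °C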
# A number is an active result; n = inactive; x = no result given.
SMILES,HCT116 bCat-KO,TNAP act hi DEA,HCT116 PTEN-null,TNAP inh no acc,TNAP inh hiacc,Lmaj promast
CC12C(=O)N(c3cccc(OC(=O)c4ccco4)c3)C(=O)C1C1c3ccccc3C2c2ccccc21 (stereo unspecified),n,n,n,n,n,n
O=C(c1ccc(COc2ccccc2Br)o1)N1CCCCCC1,n,n,n,n,n,n
Cc1cc(C)c2ccc(C)[n+]([O-])c2c1O,n,n,n,n,n,n
CCOC(=O)c1ccc(NC(=O)CCOc2ccccc2)cc1,n,n,n,n,n,84.5
CCN1/C(=C/c2ccc3ccccc3[n+]2CC)C=Cc2ccccc21,1.8,n,1.5,n,n,101
O=C(Nc1cccnc1)OC1CCCC1,x,n,x,n,n,n
O=C(Cc1ccc(Br)cc1)OCC(=O)N1CCc2ccccc2C1,n,n,n,n,n,n
CNC(=S)SCCOc1ccccc1C,n,n,n,n,n,n
O=C(Nc1c2ccccc2nc2ccccc12)C(Cl)(Cl)Cl,n,n,n,n,n,100
CCOC(=O)Cn1c2c(c(=N)c3c1CCC3)CCC2,n,n,n,n,n,n
O=C(O)CS(=O)(=O)CC(=O)NCc1cccc(C(F)(F)F)c1,x,n,x,n,n,n
Cc1ccc(CNC(=O)CCC2CCCN(C(=O)c3ccc4c(c3)OCO4)C2)o1 (stereo unspecified),x,n,x,n,n,n
O=C(Nc1ccc(N2CCCCC2)cc1)c1cc([N+](=O)[O-])cc([N+](=O)[O-])c1,x,n,x,n,n,66
COc1ccc(C(=O)N/N=C/c2ccc(SC)cc2)cc1,n,n,n,n,n,n
Cc1ccc(OCCOCCN(C)C)c(Cl)c1,n,n,n,n,n,85
COc1ccc(N=C2SC(C(=O)N3CCN(c4ccc([N+](=O)[O-])cc4)CC3)CC(=O)N2C)cc1 (stereo unspecified),x,n,x,n,n,52
Cc1ccc(CC(=O)Nc2ncc([N+](=O)[O-])s2)cc1,x,n,x,n,n,n
COc1ccc(CNC(=O)C/C(C)=N/NC(=O)C23CC4CC(CC(C4)C2)C3)cc1,x,n,x,n,n,n
Cc1noc(C)c1COC(=O)c1cc(C)n(-c2ccccc2)c1C,n,n,n,n,n,78.7
COc1ccc(-n2c(SCC3CNC(=O)O3)nnc2-c2ccc(Cl)cc2)cc1 (stereo unspecified),n,n,n,n,n,92
CCC(C)c1ccc(OCCN2CCCC2)cc1 (stereo unspecified),n,n,n,n,n,96
O=C(Oc1cccc2cccnc12)c1cccc(-n2cnnn2)c1,n,n,n,n,n,n
CC(=O)N[C@@H](C)C(=O)OC(C)C(=O)Nc1cccc([N+](=O)[O-])c1 (stereo partly specified),x,n,x,n,n,n
Cc1ccnc(NC(c2ccccn2)c2c(C)[nH]c3ccccc23)c1 (stereo unspecified),x,n,x,n,n,74.1
O=C(NC1CCCCC1)N1CCN(Cc2ccco2)CC1,x,n,x,n,n,n
SMILES,HCT116 bCat-KO,TNAP act hi DEA,HCT116 PTEN-null,TNAP inh no acc,TNAP inh hiacc,Lmaj promast
CCc1cccc(N=c2c([N+](=O)[O-])nn(-c3ccc4c(c3)OCCO4)n2O)c1,x,n,x,n,n,90.5
COc1cc(/C=C/C(=O)OCC(=O)N2CCN(S(=O)(=O)c3ccc(C)cc3C)CC2)ccc1O,n,n,n,n,n,98
COc1ccc(/C=C/C(=O)OCC(=O)Nc2ccc(C)cc2)cc1S(=O)(=O)N1CCOCC1,n,n,n,n,n,n
CN(C(=O)COC(=O)c1cc(S(=O)(=O)N2CCOCC2)c(Cl)cc1Cl)C1CCS(=O)(=O)C1 (stereo unspecified),x,n,x,n,n,n
c1ccc2cc(CSCc3nc4ccccc4[nH]3)ccc2c1,n,n,n,n,n,n
O=C(CN(c1ccc(Br)cc1)S(=O)(=O)c1ccc(Cl)c([N+](=O)[O-])c1)NCCc1ccccc1,x,n,x,n,n,n
Cc1cc(N/N=C/c2ccncc2)nc2ccccc12,x,n,x,n,n,73
Cc1ccc(NC(=O)c2cc(S(=O)(=O)N3CCC4(CC3)OCCO4)ccc2F)cc1,n,n,n,n,n,95.9
O=C(COC(=O)c1cc(=O)[nH]c(=O)[nH]1)Nc1cccc(S(=O)(=O)N2CCOCC2)c1,x,n,x,n,n,n
CN(C)CCN=Cc1c(O)n(Cc2ccccc2)c(=O)c2ccccc12,x,n,x,n,n,n
Cc1ccc(C(C)C)c(OCCCN(C)Cc2ccccc2)c1,n,n,n,n,n,96.3
COc1cccc(NC(=S)NC2CC(C)(C)NC(C)(C)C2)c1,n,n,n,n,n,n
